Source: PubChem BioAssay
VIM-2 inhibitor: inhibitors of Pseudomonas aeruginosa VIM-2 metallo-beta-lactamase; purified VIM-2, nitrocefin hydrolysis, epi-absorbance fluorescence; inhibition, % at 5.6 µM; 0.89% of 290,000 active; AID 1527;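 active = inhibition above the mean of all tested compounds plus 3 SD, cutoff set per screening run, cut at about 7.5% in these data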;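 note: red hydrolysis product quenches plate fluorescence so inhibitors raise well fluorescence; 0% = enzyme with DMSO and 100% = DMSO without enzyme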
CTSL1 counter-1: blocks F. hepatica cathepsin L1 in PFM18AAP counter-screen. recombinant F. hepatica cathepsin L1, Z-Leu-Arg-MCA fluorescence. inhibition, % at 5.96 µM. 0.49% of 300,000 active;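 active = inhibition above the mean of all tested compounds plus 3 SD, set per screening campaign, cut at about 17% in these data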;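 note: 0% = plate median of test compound wells and 100% = 1 µM Z-Phe-Ala-diazomethylketone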
PfM18AAP inh-1: blocks P. falciparum M18 aspartyl aminopeptidase; recombinant PfM18AAP, H-Glu-NHMec fluorogenic cleavage; inhibition, % at 7.35 µM; 1.2% of 290,000 active;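 active = inhibition above the campaign mean inhibition over all tested compounds plus 3 SD, cut at about 28% in these data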;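 note: 0% = plate median of test compound wells and 100% = 2 mM ZnCl2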
IMP-1 inhibitor: inhibitors of Pseudomonas aeruginosa IMP-1 metallo-beta-lactamase; purified IMP-1, nitrocefin hydrolysis, epi-absorbance fluorescence; inhibition, % at 5.6 µM; 0.45% of 290,000 active; AID 1556;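 active = inhibition above the mean plus 3 SD of all compounds in the same screening run, cut at about 4.5% in these data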;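 note: 0% = IMP-1 with DMSO and 100% = DMSO wells lacking enzyme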
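assay system = purified recombinant IMP-1 metallo-beta-lactamase enzyme | schedule = 15 min preincubation plus 25 min reaction at 25 °C | signal = Epi-absorbance fluorescence, 480 nm excitation, 530 nm emission | read-out basis = percent inhibition from optical density relative to buffer-blank wells | controls = IMP-1 with DMSO as 0%, enzyme-free DMSO as 100%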
PfM18AAP inh-2: PfM18AAP inhibition, confirmation. shares compounds with PfM18AAP inh-1. recombinant PfM18AAP, H-Glu-NHMec fluorogenic cleavage. inhibition, % at 7.35 µM. 28% of 2,400 active. AID 2170;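 active = mean inhibition over replicate wells above the hit cutoff set for the earlier primary screen, cut at about 29% in these data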;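 note: 0% = median of test compound wells and 100% = 2 mM ZnCl2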
CTSL1 counter-2: Cathepsin L (human) inhibition, confirmation; shares compounds with PfM18AAP inh-1; purified cathepsin L1, Z-Leu-Arg-MCA fluorescence; inhibition, % at 5.96 µM; 2,400 tested, under 10 active; AID 2178;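 active = average inhibition across replicates above the hit cutoff set in the earlier primary screen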;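 note: 0% = median of test compound wells and 100% = Z-Phe-Ala-diazomethylketone 1 µM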
Target sequence (P07711 whole entry, looked up): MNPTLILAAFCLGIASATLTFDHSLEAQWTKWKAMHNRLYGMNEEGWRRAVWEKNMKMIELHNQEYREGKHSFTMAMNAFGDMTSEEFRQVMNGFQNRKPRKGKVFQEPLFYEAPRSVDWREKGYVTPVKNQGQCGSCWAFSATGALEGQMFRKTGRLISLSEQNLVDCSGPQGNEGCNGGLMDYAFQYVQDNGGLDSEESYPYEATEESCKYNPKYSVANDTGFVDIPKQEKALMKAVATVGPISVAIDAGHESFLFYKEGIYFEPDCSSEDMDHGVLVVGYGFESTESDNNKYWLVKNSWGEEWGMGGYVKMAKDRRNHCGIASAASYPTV
Numbers without * were called inactive; . = no result given. In the library only some 2.7% were active in any assay of this set; here they are far more common.

SMILES | VIM-2 inhibitor | CTSL1 counter-1 | PfM18AAP inh-1 | IMP-1 inhibitor | PfM18AAP inh-2 | CTSL1 counter-2
COc1cc(CNc2ccc(CNc3ncn[nH]3)cc2)ccc1OCC(=O)NC(C)(C)C | -2.9 | 2.2 | 46.9* | -4.9 | -34.5 | -7.6
O=C(N/N=C/c1coc2ccccc2c1=O)c1ccccc1Br | -3.0 | 4.8 | 35.7* | -2.6 | -29.0 | 0.3
O=C(CSc1nnc(-c2cccc(F)c2)o1)Nc1nncs1 | -0.8 | 3.9 | 50.1* | -1.1 | -32.1 | -2.8
COCCOC1CCN(C(=O)c2cc(COc3ccc(F)cc3F)on2)CC1 | -3.1 | -1.4 | 7.0 | -2.3 | . | .
Nc1c(C(=O)Nn2cnnc2)cc([N+](=O)[O-])cc1[N+](=O)[O-] | -1.4 | 2.2 | 62.5* | -2.1 | 56.3* | 3.7
CC/C(=N\Nc1ccnc2cc(Cl)ccc12)c1ccc(O)cc1 | 0.8 | 0.3 | 33.6* | -3.9 | -27.1 | 1.7
O=C(O)c1c[nH]c(=S)n1-c1ccc(F)cc1 | -1.3 | 1.0 | 51.0* | 0.3 | 39.5* | -2.3
CN(Cc1cnccn1)Cc1ccccc1OCC(O)CN1CCc2ccccc2C1 (configuration not stated) | -1.1 | 2.8 | -10.1 | -2.3 | . | .
CN(C)C(=O)c1cn(-c2ccccc2)c(=O)c2ccccc12 | -1.1 | 0.2 | -3.1 | 1.4 | . | .
COc1cc(/C=C2/C(=O)ON=C2C)cc(Cl)c1O | -6.3 | 0.2 | 32.3* | -7.9 | 11.1 | 0.1
C/C(CCC1CC(C)(C)OC1=O)=N\NC(N)=S (configuration not stated) | -4.0 | 7.3 | 13.7 | -4.6 | . | .
O=C(Nc1cccc(Cl)c1)Nn1cnnc1 | -0.8 | 0.0 | 67.1* | -0.1 | 57.5* | -3.6
O=c1/c(=C/c2cccc3ccccc23)sc2ncnn12 | -0.3 | 6.8 | 43.7* | -1.5 | 35.4* | -4.6
Cn1c(=O)n(C)c2cc(NC(=O)c3ccccc3[N+](=O)[O-])c(Br)cc21 | -2.7 | -1.2 | 0.8 | -1.1 | . | .
CC(=O)N1CCN(c2nnc(-c3ccc(C)cc3)c3ccccc23)CC1 | -0.9 | 0.0 | 0.3 | -2.7 | . | .
Cc1cc(-c2nnc(CCC(=O)NCc3cccc(C(F)(F)F)c3)o2)no1 | -0.7 | 4.3 | -10.8 | -0.1 | . | .
O=C(NNc1nccc(C(F)(F)F)n1)Nc1cccc(Cl)c1 | -1.8 | 0.0 | 45.6* | 0.9 | 14.1 | -1.7
OCCN=Cc1c(O)[nH]c2ccccc12 | -3.0 | 1.3 | 10.5 | -3.4 | . | .
Cc1cc(C)c(NS(=O)(=O)c2ccc(NC(=O)/C=C/C(=O)O)cc2)c(C)c1 | -1.9 | -1.1 | -3.5 | -1.6 | . | .
O=C(CSc1ncn[nH]1)Nc1ccc(Cl)c(S(=O)(=O)N2CCOCC2)c1 | -1.2 | 3.3 | 57.3* | -2.5 | 51.7* | 0.4
COc1ccc2nc(Nc3sc4c(c3C(N)=O)CCCC4)sc2c1 | -2.0 | 3.1 | 42.2* | -2.6 | -23.9 | -4.5
CC1CCN(c2ccc(/C=N\Nc3nncn3N)cc2[N+](=O)[O-])CC1 | -1.9 | -7.3 | 52.8* | -3.7 | -18.2 | -3.6
CC(C)(C)C1CCc2c(sc(NC(=O)CSc3ncn[nH]3)c2C#N)C1 (configuration not stated) | -3.7 | 2.1 | 34.1* | -1.4 | -16.9 | 1.4
CCOC(=O)c1[nH]c2ccc(F)cc2c1NC(=O)c1ccccc1C(=O)O | 9.8* | . | 33.3* | 2.7 | -34.1 | 3.0
Cc1ccc(Cl)cc1NC(=S)N(CCCN1CCN(C)CC1)Cc1ccco1 | -0.9 | 0.7 | -1.5 | -1.4 | . | .
SMILES | VIM-2 inhibitor | CTSL1 counter-1 | PfM18AAP inh-1 | IMP-1 inhibitor | PfM18AAP inh-2 | CTSL1 counter-2
Oc1cc(O)c2c(c1)O[C@H](c1ccc(O)c(O)c1)[C@H](O)C2 | -1.7 | -0.1 | 81.1* | -0.8 | 66.1* | 1.4
Cc1ccc(-n2nc3c(N4CCC(C(=O)N5CCCCCC5)CC4)nnc(C)c3c2C)cc1 | 1.8 | 1.2 | -0.2 | -0.7 | . | .
Cc1cc(/C=N/NC(=O)CC#N)c(C)n1-c1ccc([N+](=O)[O-])cc1 | -1.9 | -0.7 | 34.2* | -2.7 | -49.8 | -6.5
CCOC(=O)C1CCCN(C(=O)c2cc(-c3ccncc3)nc3ccccc23)C1 (configuration not stated) | . | 5.1 | . | . | . | .
CCC(C(=O)Nc1ncn[nH]1)(C(F)(F)F)C(F)(F)F | -4.1 | -1.3 | 52.7* | -4.8 | 69.0* | -5.7
Clc1ccc(NCn2cncn2)nc1 | 1.6 | 0.0 | 78.5* | 0.5 | 63.5* | 4.1
CCN(CCCNC(=O)C1CCCN(S(=O)(=O)CC)C1)c1cccc(C)c1 (configuration not stated) | 1.4 | 1.5 | 47.3* | -1.0 | -39.6 | -2.9
CCCN(Cc1cc2ccccc2[nH]c1=O)C(=O)c1cccc([N+](=O)[O-])c1 | -2.1 | -3.2 | 0.8 | -0.4 | . | .
CCc1nnc(NC(=O)CSc2nnc(COc3cccc(C)c3)o2)s1 | -1.1 | -4.2 | 47.4* | -1.8 | -40.2 | -5.2
CSc1ccc(C(=S)N2CCN(CCO)CC2)cc1 | -1.5 | -4.3 | 32.9* | -1.1 | 7.3 | 0.0
Cc1cc(C(=O)CCC(=O)N(C)CC(=O)Nc2ccccc2Br)c(C)s1 | . | 2.5 | . | . | . | .
CC(=O)Nc1ccc(C2=NNC(=Nc3cccc(S(=O)(=O)N(C)C)c3)SC2)cc1 | 2.7 | -1.8 | -24.3 | -1.5 | . | .
Cc1c(C(=O)NCc2ccccn2)oc2ccc(Br)cc12 | . | -3.4 | . | . | . | .
N#Cc1c(SCC(=O)Nc2nncs2)sc2c(O)cc(=O)[nH]c12 | -4.2 | 3.4 | 53.0* | -2.2 | 28.6* | -4.1
c1cc(SSc2ccncc2)ccn1 | -4.4 | 8.3 | 62.0* | -2.9 | 50.4* | -1.0
O=C(Nc1ccc(Oc2ccc(Cl)cc2)c(Cl)c1)c1cc(I)cc(I)c1O | -1.7 | 7.4 | 3.9 | 0.3 | . | .
Cc1cc(N/N=C/c2ccc(O)cc2)nc(NS(=O)(=O)c2ccccc2)n1 | -2.5 | -0.6 | 43.3* | -3.0 | -43.4 | 5.2
Cc1nnc(N/N=C/c2cc(C)n(-c3ccc(F)cc3)c2C)n1N | -4.4 | 1.5 | 53.3* | -3.1 | 22.9 | -6.2
COc1ccc(NC(=S)NNC(=S)Nc2cccc(C(F)(F)F)c2)cc1 | -4.3 | 2.9 | 41.7* | -3.4 | -18.5 | 0.0
O=C(Nn1cnnc1)c1ccc([N+](=O)[O-])cc1Cl | . | -1.8 | . | . | . | .
COC(=O)C(C)Sc1ncnc2c1nnn2-c1ccc(F)cc1 (configuration not stated) | 0.2 | -2.6 | -3.9 | -3.0 | . | .
CCC1CCC2(CC1)NNC(=S)NN2 | -2.3 | 7.2 | 35.5* | -3.8 | 39.0* | -0.4
CC(=O)Nc1ccc(NC(=O)C(C)OC(=O)CSCc2cccc(Cl)c2)cc1 (configuration not stated) | . | -46.2 | . | . | . | .
CN(C)c1ccc([N+](=O)[O-])cc1C(=O)NCC(c1ccco1)N(C)C (configuration not stated) | -2.8 | 4.8 | 6.8 | -1.9 | . | .
Cc1sc(N)nc1-c1ccc(Oc2ccccc2)cc1 | -4.6 | 4.1 | -8.2 | 2.6 | . | .
COC(=O)c1cc([N+](=O)[O-])c(-n2cncn2)c([N+](=O)[O-])c1 | -1.7 | . | 83.1* | -3.5 | 43.7* | -4.5
Cc1cc(C)nc(SCCN(C)C)n1 | -2.3 | 0.8 | 1.2 | -1.2 | . | .
